Laboratory results: ChEMBL document CHEMBL4368918, “Structure-Based Design of Inhibitors Selective for Human Proteasome β2c or β2i Subunits” (J Med Chem, 2019)

Assays:
[1] = molecular target: T1, Proteasome subunit beta type-10 (Homo sapiens, UniProt P40306); test: Inhibition of 20S immunoproteasome beta 2 (unknown origin) by cell based ABPP assay
T1 sequence (P40306 whole entry): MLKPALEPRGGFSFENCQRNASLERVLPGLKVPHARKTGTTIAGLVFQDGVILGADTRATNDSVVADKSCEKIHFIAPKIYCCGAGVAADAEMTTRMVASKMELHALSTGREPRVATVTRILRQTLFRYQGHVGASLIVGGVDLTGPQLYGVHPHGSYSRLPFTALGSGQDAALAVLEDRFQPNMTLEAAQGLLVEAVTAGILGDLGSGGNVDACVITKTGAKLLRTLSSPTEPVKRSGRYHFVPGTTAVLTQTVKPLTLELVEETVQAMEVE
Outline: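 Living RPMI-8226 cells, (5–8) ×10^5 cells/mL, exposed to inhibitor 1 h at 37 °C, washed, lysed in digitonin buffer 1 h on ice; residual activity labelled with cocktail ABPs, SDS-PAGE in-gel fluorescence, bands divided by mock, Coomassie staining to correct loading. IC50 from mean of three independent experiments.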

[2] = species on record: Homo sapiens; test: Selectivity ratio of IC50 for 20S immunoproteasome beta 2 (unknown origin) to IC50 for 20S constitutive proteasome beta 2 trypsin-like activity (unknown origin)

Row | SMILES | IC50 [1] | Ratio IC50 [2]
1 | CC(C)C[C@H](NC(=O)c1cc(Cl)ccc1Cl)C(=O)N[C@@H](CC(C)C)C(=O)N[C@H](/C=C/S(C)(=O)=O)Cc1ccc(CN)cc1 | 350 nM | 5
2 | CC(C)[C@H](NC(=O)[C@H](Cc1ccc(CN)cc1)NC(=O)[C@H](Cc1ccccc1)N=[N+]=[N-])C(=O)N[C@H](C(=O)[C@@]1(C)CO1)C1CCCCC1 |  | 1
3 | CC(C)C[C@H](NC(=O)[C@H](CC(C)C)NC(=O)[C@H](Cc1ccccc1)NC(=O)CN=[N+]=[N-])C(=O)N[C@H](/C=C/S(C)(=O)=O)Cc1ccc(CN)cc1 | 22 nM | 0.6
4 | Cc1ncc(C(=O)N[C@@H](CC(C)C)C(=O)N[C@@H](CCC2CCCCC2)C(=O)N[C@H](/C=C/S(C)(=O)=O)Cc2ccc(CN)cc2)s1 | 280 nM | 25
5 | Cc1ncc(C(=O)N[C@@H](CC(C)C)C(=O)N[C@@H](CC2CCC(C3CCCCC3)CC2)C(=O)N[C@H](/C=C/S(C)(=O)=O)Cc2ccc(CN)cc2)s1 (some centres undefined) | 45 nM | 3
6 | Cc1ncc(C(=O)N[C@@H](CC2CCC(C3CCCCC3)CC2)C(=O)N[C@@H](CC(C)C)C(=O)N[C@H](/C=C/S(C)(=O)=O)Cc2ccc(CN)cc2)s1 (some centres undefined) | > 10000 nM | > 3
7 | Cc1ncc(C(=O)N[C@@H](CC(C)C)C(=O)N[C@@H](CC2CCC3CCCCC3C2)C(=O)N[C@H](/C=C/S(C)(=O)=O)Cc2ccc(CN)cc2)s1 (some centres undefined) | 170 nM | 10
8 | CC(C)C[C@H](NC(=O)CN1CCOCC1)C(=O)N[C@@H](CC(C)C)C(=O)N[C@H](/C=C/S(C)(=O)=O)Cc1ccc(CN)cc1 | 47 nM | 1
9 | CC(C)C[C@H](NC(=O)c1ccc(-c2ccccc2)nc1)C(=O)N[C@@H](CC(C)C)C(=O)N[C@H](/C=C/S(C)(=O)=O)Cc1ccc(CN)cc1 | 23 nM | 0.8
10 | Cc1ncc(C(=O)N[C@@H](CC2CCCC3CCCCC32)C(=O)N[C@@H](CC(C)C)C(=O)N[C@H](/C=C/S(C)(=O)=O)Cc2ccc(CN)cc2)s1 (some centres undefined) | 48000 nM | 21
11 | CC(C)C[C@H](NC(=O)c1cnccn1)C(=O)N[C@@H](C)C(=O)N[C@H](/C=C/S(C)(=O)=O)Cc1ccc(CN)cc1 | 1350 nM | 6
12 | CC(C)[C@H](NC(=O)[C@H](Cc1ccc(CN)cc1)NC(=O)[C@H](Cc1ccccc1)N=[N+]=[N-])C(=O)N[C@@H](CC1CCC(C2CCCCC2)CC1)C(=O)[C@@]1(C)CO1 (some centres undefined) |  | 1.6
13 | Cc1ncc(C(=O)N[C@@H](CC(C)C)C(=O)N[C@@H](CC2CCC(C)CC2)C(=O)N[C@H](/C=C/S(C)(=O)=O)Cc2ccc(CN)cc2)s1 (some centres undefined) | 200 nM | 7
14 | CC(C)C[C@H](NC(=O)[C@H](Cc1ccccc1)N=[N+]=[N-])C(=O)N[C@@H](CC(C)(C)F)C(=O)N[C@H](/C=C/S(C)(=O)=O)Cc1ccc(CN)cc1 | 47 nM | 3
15 | Cc1ncc(C(=O)N[C@@H](CC(C)C)C(=O)N[C@@H](CC2CCCC3CCCCC32)C(=O)N[C@H](/C=C/S(C)(=O)=O)Cc2ccc(CN)cc2)s1 (some centres undefined) | 175 nM | 4
16 | COC1CCC(C[C@H](NC(=O)[C@H](CC(C)C)NC(=O)c2cnc(C)s2)C(=O)N[C@H](/C=C/S(C)(=O)=O)Cc2ccc(CN)cc2)CC1 (some centres undefined) | 360 nM | 8
17 | Cc1ncc(C(=O)N[C@@H](CC2CCC(C)CC2)C(=O)N[C@@H](CC(C)C)C(=O)N[C@H](/C=C/S(C)(=O)=O)Cc2ccc(CN)cc2)s1 (some centres undefined) | 325 nM | 0.8
18 | CC1CCC(C[C@H](NC(=O)[C@@H](NC(=O)[C@H](Cc2ccc(CN)cc2)NC(=O)[C@H](Cc2ccccc2)N=[N+]=[N-])C(C)C)C(=O)[C@@]2(C)CO2)CC1 (some centres undefined) |  | 1
19 | CC(C)[C@H](NC(=O)[C@H](Cc1ccc(CN)cc1)NC(=O)[C@H](Cc1ccccc1)N=[N+]=[N-])C(=O)N[C@@H](CC1CC2CCC1C2)C(=O)[C@@]1(C)CO1 (some centres undefined) |  | 2.7
20 | Cc1ncc(C(=O)N[C@@H](CC(C)C)C(=O)N[C@@H](CC(C)C)C(=O)N[C@H](/C=C/S(C)(=O)=O)Cc2ccc(CN)cc2)s1 | 700 nM | 10
21 | CC(C)C[C@H](NC(=O)[C@H](Cc1ccccc1)N=[N+]=[N-])C(=O)N[C@@H](CC(F)(F)F)C(=O)N[C@H](/C=C/S(C)(=O)=O)Cc1ccc(CN)cc1 | 130 nM | 6
22 | Cc1ncc(C(=O)N[C@H](C(=O)N[C@@H](CC(C)C)C(=O)N[C@H](/C=C/S(C)(=O)=O)Cc2ccc(CN)cc2)C2CCCCC2)s1 | 61 nM | 1
23 | COC[C@H](NC(=O)[C@H](CC(C)C)NC(=O)[C@H](Cc1ccccc1)N=[N+]=[N-])C(=O)N[C@H](/C=C/S(C)(=O)=O)Cc1ccc(CN)cc1 | 200 nM | 25
24 | Cc1ncc(C(=O)N[C@@H](CC(C)C)C(=O)N[C@@H](CC2CCCCC2)C(=O)N[C@H](/C=C/S(C)(=O)=O)Cc2ccc(CN)cc2)s1 | 260 nM | 7
25 | Cc1ncc(C(=O)N[C@@H](CC2CCCCC2)C(=O)N[C@@H](CC2CCCCC2)C(=O)N[C@H](/C=C/S(C)(=O)=O)Cc2ccc(CN)cc2)s1 | 420 nM | 11
26 | Cc1ncc(C(=O)N[C@@H](CC2CCC3CCCCC3C2)C(=O)N[C@@H](CC(C)C)C(=O)N[C@H](/C=C/S(C)(=O)=O)Cc2ccc(CN)cc2)s1 (some centres undefined) | 4100 nM | 8
27 | CC(C)[C@H](NC(=O)[C@H](Cc1ccc(CN)cc1)NC(=O)[C@H](Cc1ccccc1)N=[N+]=[N-])C(=O)N[C@@H](CC1CCC2CCCCC2C1)C(=O)[C@@]1(C)CO1 (some centres undefined) |  | 1
